Assay results published in ChEMBL document CHEMBL1157584, “Discovery of 4-amino-1-(7H-pyrrolo[2,3-d]pyrimidin-4-yl)piperidine-4-carboxamides as selective, orally active inhibitors of protein kinase B (Akt)” (J Med Chem, 2010).
≈ marks a conversion by molar mass, not a printed value. Blank lines part the entries; values can stand above or below the molecule they belong to.

How the values were obtained:
Mus musculus [1] = assay: Plasma clearance in mouse at 25 mg/kg, iv; type: ADME, organism-based; parameters: dose 25 mg/kg, route intravenous; details: in vivo
[2] = Solubility in aqueous buffer at pH 6.5; type: physicochemical
[3] = Solubility in aqueous buffer at pH 7.0; type: physicochemical
Mus musculus [4] = assay: Half life in mouse at 5 mg/kg, iv; type: ADME, organism-based; parameters: dose 5 mg/kg, route intravenous; details: in vivo
Mus musculus [5] = assay: Volume of distribution at steady state in mouse at 5 mg/kg, iv; type: ADME, organism-based; parameters: dose 5 mg/kg, route intravenous; details: in vivo
In short: (§1)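 Mice received a single iv dose, and plasma drug levels were followed over time. Pharmacokinetic parameters, including Vss in L, were fitted to model 201 with default settings.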

Mus musculus [6] = assay: Plasma clearance in mouse at 5 mg/kg, iv; type: ADME, organism-based; parameters: dose 5 mg/kg, route intravenous; details: in vivo
[7] = Oral bioavailability in mouse at 5 mg/kg; type: ADME, organism-based; details: in vivo
[8] = Plasma concentration in CrTac:Ncr-Fox1 (nu) athymic mouse bearing human U87MG cells at 200 mg/kg, po single dose after 4 hrs; type: ADME, organism-based, U-87MG ATCC; parameters: dose 200 mg/kg, route oral
In short: (§2)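 U87MG xenograft-bearing athymic mice given a single oral dose of 200 mg/kg. Compound levels measured in plasma and tumor samples 4 h after dosing.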

[9] = Drug level in CrTac:Ncr-Fox1 (nu) athymic mouse tumor bearing human U87MG cells at 200 mg/kg, po single dose after 4 hrs; type: ADME, organism-based, Neoplasm, U-87MG ATCC; parameters: dose 200 mg/kg, route oral; details: read-out: Drug uptake; in short: as §2
Mus musculus [10] = assay: Half life in mouse at 10 mg/kg, iv; type: ADME, organism-based; parameters: dose 10 mg/kg, route intravenous; details: in vivo
Mus musculus [11] = assay: Volume of distribution at steady state in mouse at 10 mg/kg, iv; type: ADME, organism-based; parameters: dose 10 mg/kg, route intravenous; details: in vivo; in short: as §1
Mus musculus [12] = assay: Plasma clearance in mouse at 10 mg/kg, iv; type: ADME, organism-based; parameters: dose 10 mg/kg, route intravenous; details: in vivo
[13] = Oral bioavailability in mouse at 10 mg/kg; type: ADME, organism-based; details: in vivo

CL (Mus musculus [1]): 0.33 L/h | solubility [2]: 260 µg/mL (≈ 761 µM) | solubility [3]: Insoluble
SMILES: NC1(Cc2ccc(Cl)cc2)CCN(c2ncnc3[nH]ccc23)CC1

t1/2 (Mus musculus [4]): 54 min | Vdss (Mus musculus [5]): 0.06 L | CL (Mus musculus [6]): 0.08 L/h | bioavailability [7]: 58% | concentration at 4 h [8]: 20 µM | concentration at 4 h [9]: 43 µM
SMILES: NC1(C(=O)NCc2ccc(Cl)cc2)CCN(c2ncnc3[nH]ccc23)CC1

t1/2 (Mus musculus [10]): 47.4 min | Vdss (Mus musculus [11]): 0.27 L | CL (Mus musculus [12]): 0.31 L/h | bioavailability [13]: < 1%
SMILES: CC(C)(C)c1ccc(CC2(N)CCN(c3ncnc4[nH]ccc34)CC2)cc1
